Measured values gathered from unrelated publications.
Compare with care: the assays were run in different laboratories.

COC(=O)c1cc(-c2cccc(NC(=O)Nc3ccc(C(F)(F)F)cc3)c2)on1 gave an MIC of > 64 µg/mL (Mycolicibacterium fortuitum; microbial growth, broth dilution; ATCC6841; 48 h).
CC(C(=O)N1CCCCC1)c1cccc(C(OC(=O)N2CCCCC2)c2ccccc2)c1 (stereo not shown) has an IC50 of 13 µM (CCRF-CEM; cell growth or viability; 72 h).
COc1ccc(C=NNC(=S)Nc2ccc(C#N)cc2)cc1 gave an IC50 of > 200 µg/mL (CCRF-CEM; cell growth or viability; 72 h).
With CCOC(=O)c1c(CSc2ccccc2)n(C)c2cc(Br)c(O)c(CN(C)C)c12.Cl.O the MIC50 was > 20 µg/mL (Cowpox virus; microbial growth).
COC(=O)c1cc(-c2cccc(NC(=S)Nc3ccc(C#N)cc3)c2)on1 gave an MIC of 64 µg/mL (Mycolicibacterium fortuitum; microbial growth, broth dilution; ATCC6841; 48 h).
The MIC50 of Nc1nc2c(ncn2COCCO)c(=O)[nH]1 is reported as 250 µM (Cowpox virus; microbial growth).
With COC(=O)c1cc(-c2cccc(NC(=S)Nc3cccc(Br)c3)c2)on1 the MIC was > 64 µg/mL (Mycolicibacterium fortuitum; microbial growth, broth dilution; ATCC6841; 48 h).
With CC(C(=O)n1nnc2ccccc21)c1cccc(C(OC(=O)n2nnc3ccccc32)c2ccccc2)c1 (stereo not shown) the IC50 was 67 µM (CCRF-CEM; cell growth or viability; 72 h).
The MIC of COC(=O)c1cc(-c2cccc(NC(=S)Nc3ccc([N+](=O)[O-])cc3)c2)on1 is reported as > 64 µg/mL (Mycolicibacterium fortuitum; microbial growth, broth dilution; ATCC6841; 48 h).
NCC(=O)Nc1ccc(-n2nc(C(F)(F)F)cc2-c2ccc3c(ccc4ccccc43)c2)cc1 gave an IC90 of 2.25 µM (Human immunodeficiency virus 1; viral replication, inhibitor; human PBMC; clinical isolate).
The IC50 of N#Cc1ccc(NC(=S)NN=Cc2ccc(O)cc2)cc1 is reported as 107 µg/mL (CCRF-CEM; cell growth or viability; 72 h).
The MIC of CO[C@H]1/C=C/O[C@@]2(C)Oc3c(C)c(O)c4c(O)c(c(/C=N/N5CCN(C)CC5)c(O)c4c3C2=O)NC(=O)/C(C)=C\C=C\[C@H](C)[C@H](O)[C@@H](C)[C@@H](O)[C@@H](C)[C@H](OC(C)=O)[C@@H]1C is reported as < 0.2 µg/mL (Mycobacterium marinum; microbial growth; ATCC927).
The IC50 of N.N.[Cl][Pt][Cl] is reported as 2.66 µM (PK-59; cell growth or viability, MTT; 24 h).
The MIC of COC(=O)c1cc(-c2cccc(NC(=O)NCc3ccccc3)c2)on1 is reported as > 64 µg/mL (Mycolicibacterium fortuitum; microbial growth, broth dilution; ATCC6841; 48 h).
The MIC50 of Nc1ccn(C[C@@H](CO)OCP(=O)(O)O)c(=O)n1 is reported as 22 µM (Cowpox virus; microbial growth).
N.N.[Cl][Pt][Cl] has an IC50 of 5.73 µM (184B5; cell growth or viability).
The IC50 of COc1cc(C(=O)c2cc3c(-c4ccccc4)c(O)ccc3o2)cc(OC)c1OC is reported as > 50 µM (CCRF-CEM; cell growth or viability; 72 h).
With COC(=O)c1cc(-c2cccc(NC(=O)Nc3cc(Cl)ccc3Cl)c2)on1 the MIC was > 64 µg/mL (Mycolicibacterium fortuitum; microbial growth, broth dilution; ATCC6841; 48 h).
Cc1ccc(-c2nc3ccc(C)cn3c2CC(=O)N(C)C)cc1 gave an MIC of > 50 µM (Mycobacterium marinum; microbial growth; 5 days).
